# Compound activity as filed in PubChem BioAssay.
# CCR6 antagonist: antagonists of human CCR6 receptor; P51684; AID 493098; 340,000 compounds, 0.49% hits; inhibition, % at 20 µM; CHO-K1 CCR6 PathHunter beta-arrestin, luminescence, CCL20-stimulated;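 active = compounds whose inhibition of the agonist-driven luminescence signal at 20 µM reaches about 50%, limit read from the data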;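 note: cells stimulated with CCL20 at 14 nM final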
# Target sequence (P51684 whole entry, looked up): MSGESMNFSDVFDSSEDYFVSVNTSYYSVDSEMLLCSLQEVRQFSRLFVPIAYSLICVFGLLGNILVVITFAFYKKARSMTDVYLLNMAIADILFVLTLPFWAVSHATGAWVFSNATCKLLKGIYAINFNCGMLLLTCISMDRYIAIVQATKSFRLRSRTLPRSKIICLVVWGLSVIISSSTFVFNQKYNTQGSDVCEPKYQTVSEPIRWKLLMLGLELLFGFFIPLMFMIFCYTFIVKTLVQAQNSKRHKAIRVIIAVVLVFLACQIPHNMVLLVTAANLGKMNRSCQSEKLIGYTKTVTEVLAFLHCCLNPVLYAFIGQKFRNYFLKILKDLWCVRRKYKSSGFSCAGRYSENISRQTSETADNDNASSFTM
# CXCR6 inh: blocks human CXCR6 beta-arrestin recruitment; O00574; 360,000 compounds, 0.36% hits; inhibition, % at 20 µM; CHO-K1 PathHunter CXCR6 beta-arrestin, luminescence; in the data active = inhibition above about 34%, passing the limit was not always enough;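 note: antagonist mode with CXCL16 agonist at 10 nM final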
# APJ antag: antagonists of human APJ apelin receptor; inhibition, % at 20 µM; P35414; 330,000 compounds, 0.32% hits; CHO-K1 APJ beta-arrestin complementation, luminescence; AID 2521;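 active = inhibition above about 40% at 20 µM, limit read from the data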;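 note: cells challenged with 10 nM apelin-13 agonist together with compound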
# APJ agonist: APJ receptor agonism; AID 2520; activation, % at 20 µM; 330,000 compounds, 0.11% hits; CHO-K1 APJ PathHunter beta-arrestin, luminescence; 0% DMSO wells, 100% apelin; P35414;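 active = activation more than six SD over the plate average, tested at 20 µM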
#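 Test system – PathHunter CHO-K1 APJ (AGTRL-1) beta-arrestin reporter cells · Input – 1000 cells/well · Compound – single test compound dose, 20 µM final, 1% DMSO · Times – compound stimulation 90 min at 25 °C, detection 60 min · Technique – beta-gal luminescence · Read-out basis – APJ–arrestin association signal · Control set – negative DMSO alone, positive Apelin-13 at 10 nM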
# EBI2 antag: blocks human EBI2 receptor beta-arrestin signaling; P32249; EBI2 beta-arrestin recruitment, luminescence, 7a,25-OHC stimulated; inhibition, % at 5 µM; 360,000 compounds, 0.81% hits; AID 651636; in the data active = inhibition above about 38%;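 note: enzyme fragment complementation signal reports receptor beta-arrestin coupling in cells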
# EBI2 antag conf: confirmation of human EBI2 receptor antagonists. EBI2 beta-arrestin luminescence, 7a,25-OHC antagonism. inhibition, % at 5 µM. 2,400 compounds, 29% hits. AID 651997. shares compounds with EBI2 antag;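 active = inhibition of at least 50%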
# EBI2 agonist: EBI2 agonism counter-screen | 2,400 tested, under 10 active | AID 652000 | EBI2-expressing cells, agonist mode, luminescence, 60 min; 0% vehicle, 100% 7α,25-dihydroxycholesterol control | activation, % at 5 µM | shares compounds with EBI2 antag;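 active = activation of at least 50%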
# bGal cs: counter-screen for EBI2 antagonists: E. coli beta-galactosidase inhibition. shares compounds with EBI2 antag. purified beta-galactosidase, luminescent Galacton Star, 15 min. inhibition, % at 5 µM. 2,400 compounds, 1% hits. AID 652176;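 active = replicate-average signal at least 3 plate SD below neutral wells, shown as high inhibition, flagging enzyme-inhibiting false positives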;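 note: higher means stronger loss of beta-gal luminescence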
# A number is an active result; . = inactive; / = no result shown. An excerpt weighted towards active compounds, which were near 1.5% of everything screened.
SMILES,CCR6 antagonist,CXCR6 inh,APJ antag,APJ agonist,EBI2 antag,EBI2 antag conf,EBI2 agonist,bGal cs
N#CC(=C1CCCC1)c1nc(-c2ccccc2)cs1,.,.,.,.,.,/,/,/
Cc1ccc2cccc(N=Cc3c(C)[nH]n(-c4ccccc4)c3=O)c2n1,89,69,/,/,78,67,.,.
COCCNc1nc(Nc2ccccc2Cl)c2sccc2n1,/,.,/,/,.,/,/,/
CCCc1c(C(=O)N/N=C/c2c[nH]c3ccccc23)nnn1-c1nonc1N,/,.,/,/,42.8,.,.,.
Cc1ccc(C2CC(c3ccc(Cl)cc3)=NNC2=O)cc1 (stereo unspecified),.,.,.,.,49.5,.,.,.
CCOc1ccc(Br)cc1S(=O)(=O)Nc1ccc(C(=O)Nc2ccc(C)cc2)cc1,.,.,.,.,56,.,.,.
CCN(CC)C(=O)C1=C(C)N(CCCOC)C(=O)C(CC(=O)NC2CC2)C1 (stereo unspecified),/,.,/,/,.,/,/,/
CN1CCC(=O)N(CCOc2ccccc2)CC1,.,.,.,.,.,/,/,/
Cc1ccc(-c2nc3sc(C(N)=O)c(N)c3c3c2CCCC3)cc1,.,.,.,.,.,/,/,/
COc1ccccc1N1CCN(CC(=O)c2c(C)[nH]c3cc(C)ccc23)CC1,.,.,.,.,40,.,.,.
Cc1ccc(CNC(=O)C2CCN(S(=O)(=O)c3cccnc3)CC2)cc1,.,.,.,.,52.4,.,.,.
Cc1cccc(C2NC(c3cccc(C)c3)C([N+](=O)[O-])C(C)(C)C2[N+](=O)[O-])c1 (stereo unspecified),.,.,.,.,.,/,/,/
O=C(NC(=S)Nc1cccnc1)c1ccccc1,.,.,.,.,.,/,/,/
O=C1C=C(c2cc3ccccc3o2)C[C@@H](c2ccc(F)cc2)C1,.,.,.,.,.,/,/,/
Cc1ccccc1Nc1nnc(-c2ccc(C(=O)NCCO)cc2)c2ccccc12,.,.,.,.,.,/,/,/
CC(=O)c1cccc(-c2ccnc3c2CC(C(=O)NCc2ccco2)O3)c1 (stereo unspecified),/,.,/,/,.,/,/,/
Cc1ccccc1CSCCNC(=O)COc1ccc(Cl)cc1,.,.,.,.,55,.,.,.
Cc1ccc(C2=NS(=O)(=O)N(C)C(C(=O)NC(C)c3ccccc3)=C2)cc1 (stereo unspecified),.,.,.,.,39.5,.,.,.
Cc1ccc(C2=NC(=O)/C(=C/c3cc(O)c(O)c(Br)c3)S2)cc1,.,.,.,.,.,/,/,/
CCN1C(=O)/C(=C/c2nc3ccccc3c(=O)n2-c2ccccc2)c2ccccc21,.,.,.,.,45.2,51.0,.,.
Cc1cccc(CSCCNC(=O)COc2ccc(Cl)cc2)c1,.,.,.,.,.,/,/,/
Cc1ccc2c(c1)C(=O)C(=O)N2Cc1ccc(Cl)cc1,.,.,.,.,.,/,/,/
CCOc1cc(/C=N/NC(=O)COc2nc(C)cc(COC)c2C#N)ccc1O,.,.,.,.,62,.,.,.
CC(C)C1CCN(C(=O)C2CCC(=O)N(CCc3ccc(Cl)cc3)C2)CC1 (stereo unspecified),.,.,.,.,78.9,50.2,.,.
COc1ccc(NC(=O)c2ccc3c(c2)C(=O)N(CC2CCCO2)C3=O)cc1 (stereo unspecified),.,.,.,.,80,.,.,.
SMILES,CCR6 antagonist,CXCR6 inh,APJ antag,APJ agonist,EBI2 antag,EBI2 antag conf,EBI2 agonist,bGal cs
Cc1ccc(CNC(=O)C2CCN(S(=O)(=O)c3cccc4nonc34)CC2)cc1,.,.,.,.,48.6,.,.,.
COc1cc2nc(CN3CCN(S(=O)(=O)c4ccc(Cl)cc4)CC3)[nH]c(=O)c2cc1OC,.,.,.,.,56,.,.,.
COc1cc(C(C#N)N2N=C(c3ccccc3)CC2c2ccccc2)ccc1O (stereo unspecified),.,.,.,.,.,/,/,/
CCOc1ccc(-c2nc(N)ncc2-c2ccc(OC)cc2)c(O)c1,.,.,.,.,68.6,.,.,.
Cc1c(C(=O)Nc2ccc3c4c(cccc24)CC3)cccc1[N+](=O)[O-],.,.,.,.,.,/,/,/
COCCCn1c(SCc2ccccc2)nc2cc(OC)c(OC)cc2c1=N,.,.,.,.,53.9,.,.,.
Cc1nc(SCc2nc3ccccc3[nH]2)c2oc3cc([N+](=O)[O-])ccc3c2n1,.,.,.,.,48.1,58.9,.,.
O=C(COc1ccc(F)cc1)N1CCC(c2ccccc2)C1 (stereo unspecified),.,.,.,.,56.7,.,.,.
CC(=O)N1CCN(c2nnc(-c3ccccc3)c3ccccc23)CC1,.,.,.,.,.,/,/,/
O=C(Nc1ccc2c(c1)OCO2)c1ccc2c(c1)S(=O)(=O)c1ccccc1C2=O,.,.,.,.,.,/,/,/
CC(C)N(C)C1CCN(C(=O)Nc2ccc(Cl)cc2)CC1,.,.,.,.,.,/,/,/
Cc1ccc(Cl)cc1N1CCN(C(=O)c2cc3c(=O)[nH]c4ccccc4c3n2C)CC1,.,.,.,.,73,63,.,.
Cc1ccc(NC(=O)C2(C)CCN2Cc2csc3ccccc23)cc1 (stereo unspecified),/,.,/,/,.,/,/,/
CCc1ccc2oc(C(=O)N3CCN(C)CC3)cc(=O)c2c1,.,.,.,.,45.3,.,.,.
Oc1ccc(N=Nc2ccc3c(c2)OCCO3)c(O)c1,.,.,.,.,.,/,/,/
CC(=O)c1nn(-c2ccc(Cl)cc2)cc1C(=O)c1ccccc1,.,.,.,.,46,.,.,.
Cc1cc(C)c(S(=O)(=O)N2CCCCC2CCNC(=O)C(=O)NCCN2CCOCC2)c(C)c1 (stereo unspecified),.,.,.,.,.,/,/,/
CC(C)C[C@@H](CN1CCCC1CN1C(=S)NC[C@@H]1Cc1ccc(O)cc1)N1C[C@H](Cc2ccccc2)N(CCc2ccccc2)C1=S (stereo partly specified),.,.,/,/,.,/,/,/
COc1cccc(OCC(=O)N2CCC3(CC2)CC(=O)c2ccccc2O3)c1,.,.,.,.,.,/,/,/
O=C1C=C(/C=C/C2C=CC=CC2)C[C@@H](c2ccc(Cl)cc2)C1 (stereo partly specified),.,.,.,.,47.6,.,.,.
C/C(=N\NC(=S)NCCc1ccccc1)c1ccc(O)cc1O,.,.,.,.,.,/,/,/
CCS(=O)(=O)Nc1ccc2[nH]c(=O)[nH]c2c1,.,.,.,.,.,/,/,/
O=C(c1ccc(Cl)cc1)N1CCN(c2ccc(F)cc2)CC1,.,.,.,.,51,.,.,.
CC1CCN(C(=O)CSc2nnc(Cc3cccn3C)n2CCc2ccccc2)CC1,.,.,.,.,47,.,.,.
COc1cc(OC)cc(C(=O)Nc2cccc3cccnc23)c1,.,.,.,.,.,/,/,/
